Experimental data reported in ChEMBL document CHEMBL3352503, “An investigation of in vitro cytotoxicity and apoptotic potential of aromatic diselenides” (Bioorg Med Chem Lett, 2014).
Active and inactive are the calls of the source. The calls are words filed in the database; no cut-off is given here.

How the values were obtained:
[1] = Cytotoxicity against human OVCAR5 cells after 48 hrs by MTT assay; type: functional, cell-based; settings: OVCAR-5, 48 h
[2] = Cytotoxicity against human 786-O cells after 48 hrs by MTT assay; type: functional, cell-based; settings: 786-0, 48 h
HT-29 = test: Cytotoxicity against human HT-29 cells after 48 hrs by MTT assay; type: functional, cell-based; settings: HT-29, 48 h
[3] = Cytotoxicity against human HL60 cells after 48 hrs by MTT assay; type: functional, cell-based; settings: HL-60, 48 h
Outline: (§1)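 Cells grown at 37°C, 5% CO2 with 10% heat-inactivated FBS, penicillin, streptomycin and L-glutamine: HL-60 (suspension) in RPMI-1640, PC-3 in MEM. Seeded 6000 cells/well, exposed 48 h to a range of concentrations (DMSO vehicle, final below 1%). MTT (2.5 mg/mL) added for 4 h, formazan dissolved in DMSO, OD at 540 nm (ref. 620 nm); growth vs untreated cells.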

[4] = Cytotoxicity against human PC3 cells after 48 hrs by MTT assay; type: functional, cell-based; settings: PC-3, 48 h; outline: as §1
[5] = Cell cycle arrest in human HL60 cells assessed as accumulation at S phase at 20 uM after 24 hrs by propidium iodide staining-based flow cytometry (reference value: 46.82%); type: functional; settings: HL-60
[6] = Cell cycle arrest in human HL60 cells assessed as accumulation at S phase at 30 uM after 24 hrs by propidium iodide staining-based flow cytometry (reference value: 46.82%); type: functional; settings: HL-60
HL-60 [7] = test: Induction of apoptosis in human HL60 cells assessed as loss of mitochondrial membrane potential after 24 hrs by Rhodamine-123 staining-based flow cytometric analysis; type: functional, cell-based
HL-60 [8] = test: Cytotoxicity against human HL60 cells by MTT assay; type: functional, cell-based; settings: TDE = time-dependent effect
Outline: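 Cells grown in RPMI-1640 with 10% heat-inactivated FBS at 37 °C, 5% CO₂, seeded at 6000 cells/well and exposed to test material for 48 hr. DMSO vehicle kept below 1% final. MTT (2.5 mg/mL) added for 4 hr, formazan dissolved in DMSO, OD read at 540 nm (reference 620 nm). Growth calculated as treated vs untreated absorbance.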

[9] = Cell cycle arrest in human HL60 cells assessed as accumulation at G1 phase at 20 uM after 24 hrs by propidium iodide staining-based flow cytometry (reference value: 50.80%); type: functional; settings: HL-60
[10] = Cell cycle arrest in human HL60 cells assessed as accumulation at G1 phase at 30 uM after 24 hrs by propidium iodide staining-based flow cytometry (reference value: 50.80%); type: functional; settings: HL-60
[11] = Cell cycle arrest in human HL60 cells assessed as accumulation at G1 phase at 10 uM after 24 hrs by propidium iodide staining-based flow cytometry (reference value: 50.80%); type: functional; settings: HL-60
HL-60 [12] = test: Induction of apoptosis in human HL60 cells assessed as nuclear fragmentation at 20 to 30 uM after 24 hrs by fluorescent microscopy; type: functional, cell-based
[13] = Cell cycle arrest in human HL60 cells assessed as accumulation at G2 phase at 30 uM after 24 hrs by propidium iodide staining-based flow cytometry (reference value: 2.39%); type: functional; settings: HL-60
HL-60 [14] = test: Induction of apoptosis in human HL60 cells assessed as loss of mitochondrial membrane potential at 10 uM after 24 hrs by Rhodamine-123 staining-based flow cytometric analysis (reference value: 6%); type: functional
[15] = Cell cycle arrest in human HL60 cells assessed as accumulation at S phase at 10 uM after 24 hrs by propidium iodide staining-based flow cytometry (reference value: 46.82%); type: functional; settings: HL-60
HL-60 [16] = test: Induction of apoptosis in human HL60 cells at 10 uM after 24 hrs by propidium iodide staining-based flow cytometry (reference value: 1.49%); type: functional
HL-60 [17] = test: Induction of apoptosis in human HL60 cells at 20 uM after 24 hrs by propidium iodide staining-based flow cytometry (reference value: 1.49%); type: functional
HL-60 [18] = test: Induction of apoptosis in human HL60 cells assessed as membrane blebbing at 20 to 30 uM after 24 hrs by fluorescent microscopy; type: functional, cell-based
[19] = Cell cycle arrest in human HL60 cells assessed as accumulation at G2 phase at 20 uM after 24 hrs by propidium iodide staining-based flow cytometry (reference value: 2.39%); type: functional; settings: HL-60
HL-60 [20] = test: Induction of apoptosis in human HL60 cells assessed as loss of mitochondrial membrane potential at 30 uM after 24 hrs by Rhodamine-123 staining-based flow cytometric analysis (reference value: 6%); type: functional
HL-60 [21] = test: Induction of apoptosis in human HL60 cells assessed as loss of mitochondrial membrane potential at 20 uM after 24 hrs by Rhodamine-123 staining-based flow cytometric analysis (reference value: 6%); type: functional
HL-60 [22] = test: Induction of apoptosis in human HL60 cells assessed as chromatin condensation at 20 to 30 uM after 24 hrs by fluorescent microscopy; type: functional, cell-based
[23] = Cell cycle arrest in human HL60 cells assessed as accumulation at G2 phase at 10 uM after 24 hrs by propidium iodide staining-based flow cytometry (reference value: 2.39%); type: functional; settings: HL-60
HL-60 [24] = test: Induction of apoptosis in human HL60 cells at 30 uM after 24 hrs by propidium iodide staining-based flow cytometry (reference value: 1.49%); type: functional

SMILES | IC50 [1] [µM] | IC50 [2] [µM] | IC50 (HT-29) [µM] | IC50 [3] [µM] | IC50 [4] [µM] | other results
c1ccc2c([Se][Se]c3cccc4ccccc34)cccc2c1 | 25 | 32 | 34 | 16 | 40 | –
Oc1ccccc1[Se][Se]c1ccccc1O | 21 | – | 23 | 14 | 25 | –
Cc1cc(C)cc([Se][Se]c2cc(C)cc(C)c2)c1 | 34 | 33 | 36 | 23 | 30 | –
c1ccc([Se][Se]c2ccccn2)nc1 | 27 | 29 | 30 | 28 | 26 | –
Oc1ccc([Se][Se]c2ccc(O)cc2)cc1 | 27 | 33 | 37 | 13 | 29 | –
CCc1ccccc1[Se][Se]c1ccccc1CC | 38 | 42 | 56 | 28 | 43 | –
OCc1ccc([Se][Se]c2ccc(CO)cc2)cc1 | 24 | 30 | 27 | 11 | 26 | –
Cc1ccc([Se][Se]c2ccc(C)cc2)cc1 | 31 | 29 | 37 | 33 | 29 | –
FC(F)(F)c1cc([Se][Se]c2cc(C(F)(F)F)cc(C(F)(F)F)c2)cc(C(F)(F)F)c1 | 20 | 24 | 21 | 8 | 13 | Activity [5]: 45.5%; Activity [6]: 53.9%; Activity (HL-60 [7]): Dose-dependent effect; inhibition (HL-60 [8]): tde; Activity [9]: 50.8%; Activity [10]: 46.1%; Activity [11]: 49.7%; Activity (HL-60 [12]): Active; Activity [13]: 0%; Activity (HL-60 [14]): 11%; Activity [15]: 48.4%; Activity (HL-60 [16]): 2.45%; Activity (HL-60 [17]): 5.65%; Activity (HL-60 [18]): Active; Activity [19]: 3.78%; Activity (HL-60 [20]): 58%; Activity (HL-60 [21]): 20%; Activity (HL-60 [22]): Active; Activity [23]: 1.93%; Activity (HL-60 [24]): 23.94%
Cc1cccc(C)c1[Se][Se]c1c(C)cccc1C | 39 | 40 | 35 | 27 | 33 | –
c1ccc([Se][Se]c2ccccc2)cc1 | 38 | 38 | 31 | 32 | 42 | –
COc1ccc([Se][Se]c2ccc(OC)cc2)cc1 | 26 | 28 | 24 | 12 | 27 | –
OCc1ccccc1[Se][Se]c1ccccc1CO | 16 | 27 | 25 | 14 | 28 | –
